Screening data: PubChem, The Scripps Research Institute Molecular Screening Center
Shown are actives, neighbours in structure and some others; about 2% of the full set was active somewhere.
ARFGAP1 inhibitor: inhibitors of rat ARFGAP1 GAP activity, primary screen, biochemical, fluorescence polarization, GDP tracer | ADP-ribosylation factor GTPase-activating protein 1 (Rattus norvegicus), Q62848 | Arfgap1-stimulated ARF1 GTP hydrolysis, GDP FP detection | inhibition, % at 16.5 µM | hit rate 0.26% among 360,000 | AID 651572, 2012;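 active = inhibition above a per-plate limit, mean inhibition of low control wells plus 3 SD, cut at about 25% in these data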;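 note: 0% = DMSO wells with enzyme and 100% = wells lacking Arfgap1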
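Material: truncated rat Arfgap1 GAP domain; Incubation: compound-enzyme preincubation 20 min, reaction 120 min, detection 60 min, 25 °C; Read-out: percent inhibition of Arfgap1-stimulated GTP hydrolysis; Technique: FP, GDP Alexa 633 tracer displaced from anti-GDP antibody, 620/688 nm; Controls: No-Arfgap1 wells (100%) versus DMSO full-reaction wells (0%); Replication: single well per compound.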
MBD2 DNA inh: inhibitors of MBD2 binding to methylated DNA, primary screen, biochemical, TR-FRET, DNA-binding domain, human; Methyl-CpG-binding domain protein 2 (Homo sapiens), Q9UBB5; MBD2 binding to methylated oligonucleotide; inhibition, % at 4.4 µM; hit rate 0.31% among 370,000; in the data active = inhibition above about 13%
Target sequence (Q9UBB5 whole entry, looked up, the tested form may be a part): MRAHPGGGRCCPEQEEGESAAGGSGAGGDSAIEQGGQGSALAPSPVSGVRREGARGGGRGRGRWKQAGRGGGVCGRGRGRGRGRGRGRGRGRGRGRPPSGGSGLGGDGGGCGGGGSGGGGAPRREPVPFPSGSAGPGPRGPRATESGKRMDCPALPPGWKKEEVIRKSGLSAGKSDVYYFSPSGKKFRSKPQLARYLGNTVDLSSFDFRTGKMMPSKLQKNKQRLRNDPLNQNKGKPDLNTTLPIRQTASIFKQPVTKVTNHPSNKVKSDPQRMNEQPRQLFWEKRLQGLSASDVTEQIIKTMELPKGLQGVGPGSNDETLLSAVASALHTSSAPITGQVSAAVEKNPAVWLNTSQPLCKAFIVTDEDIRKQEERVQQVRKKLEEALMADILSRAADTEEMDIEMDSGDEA
ASAP1 inh: inhibitors of human ASAP1 ArfGAP activity, primary screen, biochemical, fluorescence polarization | inhibition, % at 16.5 µM | ASAP1-stimulated ARF1 GTP hydrolysis, GDP FP detection | Arf-GAP with SH3 domain, ANK repeat and PH domain-containing protein 1 (Homo sapiens), … | hit rate 0.19% among 360,000; in the data active = inhibition above about 25%;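 note: 0% = vehicle with enzyme and substrate and 100% = no enzyme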
LEDGF integ inh: blockers of LEDGF/p75-dependent integrase strand transfer – biochemical, TR-FRET, high throughput, primary screen. HIV-1 integrase (with human LEDGF/p75). TR-FRET IN-LEDGF/p75 DNA integration, Eu/Cy5. hit rate 0.64% among 370,000. inhibition, % at 3.7 µM. AID 743269, 2014;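 active = inhibition above the screen-wide mean plus 3 SD, cut at about 13% in these data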;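 note: signal is the Cy5 over europium emission ratio at 671 and 618 nm; 0% = plate median of compound wells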
UHRF1 MBD2 ctr: UHRF1 methylated DNA binding inhibitors, primary screen, counter-screen for MBD2 inhibitor project, biochemical, TR-FRET, human UHRF1, single concentration; E3 ubiquitin-protein ligase UHRF1 (Homo sapiens), Q96T88; UHRF1 binding to methylated oligo; inhibition, % at 4.4 µM; hit rate 0.75% among 370,000; in the data active = inhibition above about 21%;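 note: UHRF1 SRA domain binding a hemimethylated CpG hairpin DNA probe; 0% = median of test compound wells and 100% = reference inhibitor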
TDP2 inh: human TDP2 enzyme inhibitors, primary screen, biochemical, epi absorbance, recombinant enzyme | Tyrosyl-DNA phosphodiesterase 2 (Homo sapiens), O95551 | T5PNP hydrolysis, p-nitrophenol absorbance 415 nm | inhibition, % at 12.8 µM | hit rate 0.34% among 370,000;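 active = inhibition above the mean of all tested compounds plus 3 SD, set per campaign, cut at about 25% in these data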;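 note: 0% = DMSO with enzyme and 100% = buffer with substrate but no TDP2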
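Test system: Human TDP2 enzyme | Reagent: 5 mM T5PNP | Compound dosing: 12.8 µM single point, 1% DMSO | Incubation: Enzyme reaction with compound for 2 h at 37 °C | Technique: p-Nitrophenol epi absorbance | Read-out: % inhibition relative to enzyme-containing and enzyme-free wells | Benchmarks: High control without enzyme, low control DMSO plus TDP2 | Replicates: Singlicate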
ARFGAP1 confirm: ARFGAP1 inhibitor hit confirmation, biochemical, fluorescence polarization, triplicate; shares compounds with ARFGAP1 inhibitor; hit rate 30% among 890; inhibition, % at 16.5 µM; ARFGAP1-stimulated ARF1 GTP hydrolysis, GDP tracer FP;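 active = average inhibition over triplicates above the hit cutoff set in the earlier primary screen, cut at about 25% in these data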;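 note: 0% = Arfgap1 plus ARF1-GTP with DMSO and 100% = wells lacking Arfgap1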
Numbers without * were called inactive.

Screening N/C(=N\C(=O)OCc1ccccc1)N(Cc1ccccc1)C(C#CC1=CCCCC1)Cc1ccccc1 (centres undefined) returned MBD2 DNA inh -5, LEDGF integ inh -2, UHRF1 MBD2 ctr 3 and TDP2 inh -10.
`Cc1cccc(C)c1OCC(=O)N=Nc1c(O)[nH]c2ccc(Br)cc12` gave ARFGAP1 inhibitor -13, MBD2 DNA inh -5, ASAP1 inh -1, LEDGF integ inh 2, UHRF1 MBD2 ctr 2 and TDP2 inh -4.
COc1ccc(-c2cc(-c3ccccc3O)[nH]n2)cc1OC was read as ARFGAP1 inhibitor 14, MBD2 DNA inh -4, ASAP1 inh 19, LEDGF integ inh 1, UHRF1 MBD2 ctr 0 and TDP2 inh 2.
`COC(=O)c1cccc(Nc2nc(-c3cccnc3)nc3ccccc23)c1` gave ARFGAP1 inhibitor 43*, MBD2 DNA inh 2, ASAP1 inh 18, LEDGF integ inh -4, UHRF1 MBD2 ctr 3, TDP2 inh -11 and ARFGAP1 confirm 53*.
`Cc1ccc2[nH]c3c(=O)n(CC(=O)N4CC(C)CC(C)C4)ncc3c2c1` (centres undefined) gave ARFGAP1 inhibitor 31*, MBD2 DNA inh 3, ASAP1 inh 17, LEDGF integ inh 4, UHRF1 MBD2 ctr -2, TDP2 inh 6 and ARFGAP1 confirm 41*.
Screening COC(=O)/C(C#N)=C/c1ccc(C)o1 returned ARFGAP1 inhibitor 25*, MBD2 DNA inh -1, ASAP1 inh 7, LEDGF integ inh -1, UHRF1 MBD2 ctr 7, TDP2 inh -14 and ARFGAP1 confirm -4.
O=[N+]([O-])c1ccc2[nH]c3nc4ccccc4nc3c2c1 was read as ARFGAP1 inhibitor 26*, MBD2 DNA inh -4, ASAP1 inh 8, LEDGF integ inh -3, UHRF1 MBD2 ctr -2, TDP2 inh -11 and ARFGAP1 confirm 37*.
Screening CCOC(=O)Cc1csc(NC(=O)CSc2ncnc3c2cnn3-c2ccccc2Cl)n1 returned ARFGAP1 inhibitor 35*, MBD2 DNA inh -2, ASAP1 inh 0, LEDGF integ inh -2, UHRF1 MBD2 ctr 0, TDP2 inh -4 and ARFGAP1 confirm 1.
COc1ccc(-c2nnc(SCc3cccc(F)c3)n2-c2ccccc2)cc1 was read as MBD2 DNA inh 0, LEDGF integ inh 2, UHRF1 MBD2 ctr 1 and TDP2 inh -5.
Screening CCCCCCCCN1C(=O)[C@H](CC(=O)NCc2ccccc2)C[C@@]2(C(=O)OCC)CCC=C12 returned ARFGAP1 inhibitor 28*, MBD2 DNA inh 3, ASAP1 inh 7, LEDGF integ inh -4, UHRF1 MBD2 ctr -2, TDP2 inh -3 and ARFGAP1 confirm 4.
Screening Cc1ccc(NC(=O)NNC(=O)COc2ccc([N+](=O)[O-])cc2)cc1C returned ARFGAP1 inhibitor 32*, MBD2 DNA inh 3, ASAP1 inh 21, LEDGF integ inh -6, UHRF1 MBD2 ctr 2, TDP2 inh -2 and ARFGAP1 confirm 34*.
For Cc1cccnc1NC(=O)c1ccc2c(c1)OCO2 the results were ARFGAP1 inhibitor 8, MBD2 DNA inh 0, ASAP1 inh -5, LEDGF integ inh -2, UHRF1 MBD2 ctr -1 and TDP2 inh 9.
For COc1ccc(NS(=O)(=O)c2ccc(OC)c(OC)c2)cc1OC the results were ARFGAP1 inhibitor -6, MBD2 DNA inh 3, ASAP1 inh 3, LEDGF integ inh 0, UHRF1 MBD2 ctr 1 and TDP2 inh -3.
